Test results as given in ChEMBL document CHEMBL3232705, “Discovery of isoquinolinone indole acetic acids as antagonists of chemoattractant receptor homologous molecule expressed on Th2 cells (CRTH2) for the treatment of allergic inflammatory diseases” (J Med Chem, 2014).
Calls of active or inactive are those of the source. No cut-off for these calls is given here.

Experiments:
[1] = Half life in rat at 2 mg/kg, iv; assay type: ADME, organism-based; set-up: dose 2 mg/kg, route intravenous; conditions: in vivo
Procedure, shortened: (§1)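 Single intravenous dose of 2 mg/kg and single oral dose of 10 mg/kg, given separately, in rat, dog and monkey. Clearance and half-life taken from the iv arm; Cmax from the oral arm.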

[2] = Oral bioavailability in monkey at 10 mg/kg; assay type: ADME, organism-based, Macaca mulatta; conditions: rhesus monkey, in vivo
Mus musculus [3] = assay: Antiallergic activity in house dust mite-induced allergic airway disease BALB/c mouse model assessed as reduction in neutrophil level in bronchoalveolar lavage fluid at 40 mg/kg, po after 72 hrs of HDM challenge; assay type: functional, organism-based; set-up: dose 40 mg/kg; conditions: Lung
Procedure, shortened: (§2)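 BALB/c mice given house dust mite intratracheally via a catheter passed through the vocal cords. Test article 40 mg/kg orally once daily; dexamethasone 1 mg/kg ip once daily as reference. Total and differential BAL cells (eosinophils, macrophages, lymphocytes, neutrophils) counted 72 h after HDM challenge. Mean ± SEM, Mann–Whitney U test.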

[4] = Half life in monkey at 2 mg/kg, iv; assay type: ADME, organism-based, Macaca mulatta; set-up: dose 2 mg/kg, route intravenous; conditions: rhesus monkey, in vivo; procedure, shortened: as §1
[5] = Oral bioavailability in rat at 10 mg/kg; assay type: ADME, organism-based; conditions: in vivo
Cytochrome P450 2B6 = target: T1, Cytochrome P450 2B6 (Homo sapiens, UniProt P20813); assay: Inhibition of CYP2B6 (unknown origin); assay type: ADME
T1 sequence (P20813 whole entry): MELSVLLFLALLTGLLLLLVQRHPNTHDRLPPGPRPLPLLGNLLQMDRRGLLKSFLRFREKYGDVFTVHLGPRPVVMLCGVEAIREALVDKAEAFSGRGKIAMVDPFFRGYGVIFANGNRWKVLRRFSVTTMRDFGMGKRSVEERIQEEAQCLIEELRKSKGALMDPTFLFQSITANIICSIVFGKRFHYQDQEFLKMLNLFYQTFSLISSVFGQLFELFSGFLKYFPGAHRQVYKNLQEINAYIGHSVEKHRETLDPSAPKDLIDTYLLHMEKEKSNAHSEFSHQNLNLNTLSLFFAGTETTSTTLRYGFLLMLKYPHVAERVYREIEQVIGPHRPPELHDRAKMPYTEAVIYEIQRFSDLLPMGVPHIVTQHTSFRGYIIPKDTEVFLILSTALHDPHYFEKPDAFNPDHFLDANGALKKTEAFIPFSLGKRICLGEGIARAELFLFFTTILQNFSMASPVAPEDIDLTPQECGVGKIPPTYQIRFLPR

[6] = Clearance in dog at 2 mg/kg, iv; assay type: ADME, organism-based, Canis lupus familiaris; set-up: dose 2 mg/kg, route intravenous; conditions: in vivo; procedure, shortened: as §1
[7] = Volume of distribution at steady state in monkey at 2 mg/kg, iv; assay type: ADME, organism-based, Macaca mulatta; set-up: dose 2 mg/kg, route intravenous; conditions: rhesus monkey, in vivo, read-out: Vdss
[8] = Clearance in rat at 2 mg/kg, iv; assay type: ADME, organism-based; set-up: dose 2 mg/kg, route intravenous; conditions: in vivo; procedure, shortened: as §1
Ovis aries [9] = assay: Inhibition of allergen-induced mucociliary clearance in sheep assessed as tracheal mucus velocity at 3 mg/kg, iv measured at 8 hrs (reference value: 47%); assay type: functional; conditions: Trachea
Procedure, shortened: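 Five sheep received 3 mg/kg iv around allergen challenge. Tracheal mucus velocity measured at 4 h and 8 h and expressed as % of baseline.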

[10] = Cmax in rat at 10 mg/kg, po; assay type: ADME, organism-based; set-up: dose 10 mg/kg, route oral; conditions: in vivo; procedure, shortened: as §1
[11] = Half life in dog at 2 mg/kg, iv; assay type: ADME, organism-based, Canis lupus familiaris; set-up: dose 2 mg/kg, route intravenous; conditions: in vivo; procedure, shortened: as §1
Mus musculus [12] = assay: Antiallergic activity in house dust mite-induced allergic airway disease BALB/c mouse model assessed as reduction in total cellularity in bronchoalveolar lavage fluid at 40 mg/kg, po after 72 hrs of HDM challenge; assay type: functional, organism-based; set-up: dose 40 mg/kg; conditions: Lung; procedure, shortened: as §2
[13] = target: T2, Prostaglandin D2 receptor (Homo sapiens, UniProt Q13258); assay: Binding affinity to DP1 receptor (unknown origin) by FRET assay
T2 sequence (Q13258 whole entry): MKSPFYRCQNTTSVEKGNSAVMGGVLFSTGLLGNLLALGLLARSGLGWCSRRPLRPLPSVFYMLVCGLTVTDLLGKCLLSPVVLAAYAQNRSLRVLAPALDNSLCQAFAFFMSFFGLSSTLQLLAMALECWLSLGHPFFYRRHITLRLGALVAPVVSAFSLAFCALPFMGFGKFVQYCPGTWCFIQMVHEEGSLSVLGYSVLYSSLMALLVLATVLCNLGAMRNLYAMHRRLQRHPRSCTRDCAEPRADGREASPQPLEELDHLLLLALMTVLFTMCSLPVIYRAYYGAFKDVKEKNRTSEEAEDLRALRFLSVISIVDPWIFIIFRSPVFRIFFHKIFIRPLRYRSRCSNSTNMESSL

Mus musculus [14] = assay: Antiallergic activity in house dust mite-induced allergic airway disease BALB/c mouse model assessed as reduction in eosinophil level in bronchoalveolar lavage fluid at 40 mg/kg, po after 72 hrs of HDM challenge; assay type: functional, organism-based; set-up: dose 40 mg/kg; conditions: Lung; procedure, shortened: as §2
[15] = Volume of distribution at steady state in rat at 2 mg/kg, iv; assay type: ADME, organism-based; set-up: dose 2 mg/kg, route intravenous; conditions: in vivo, read-out: Vdss
[16] = target: Voltage-gated inwardly rectifying potassium channel KCNH2 (Homo sapiens, UniProt Q12809); assay: Inhibition of human ERG channel at 33 uM
Sequence of Voltage-gated inwardly rectifying potassium channel KCNH2 (Q12809 whole entry): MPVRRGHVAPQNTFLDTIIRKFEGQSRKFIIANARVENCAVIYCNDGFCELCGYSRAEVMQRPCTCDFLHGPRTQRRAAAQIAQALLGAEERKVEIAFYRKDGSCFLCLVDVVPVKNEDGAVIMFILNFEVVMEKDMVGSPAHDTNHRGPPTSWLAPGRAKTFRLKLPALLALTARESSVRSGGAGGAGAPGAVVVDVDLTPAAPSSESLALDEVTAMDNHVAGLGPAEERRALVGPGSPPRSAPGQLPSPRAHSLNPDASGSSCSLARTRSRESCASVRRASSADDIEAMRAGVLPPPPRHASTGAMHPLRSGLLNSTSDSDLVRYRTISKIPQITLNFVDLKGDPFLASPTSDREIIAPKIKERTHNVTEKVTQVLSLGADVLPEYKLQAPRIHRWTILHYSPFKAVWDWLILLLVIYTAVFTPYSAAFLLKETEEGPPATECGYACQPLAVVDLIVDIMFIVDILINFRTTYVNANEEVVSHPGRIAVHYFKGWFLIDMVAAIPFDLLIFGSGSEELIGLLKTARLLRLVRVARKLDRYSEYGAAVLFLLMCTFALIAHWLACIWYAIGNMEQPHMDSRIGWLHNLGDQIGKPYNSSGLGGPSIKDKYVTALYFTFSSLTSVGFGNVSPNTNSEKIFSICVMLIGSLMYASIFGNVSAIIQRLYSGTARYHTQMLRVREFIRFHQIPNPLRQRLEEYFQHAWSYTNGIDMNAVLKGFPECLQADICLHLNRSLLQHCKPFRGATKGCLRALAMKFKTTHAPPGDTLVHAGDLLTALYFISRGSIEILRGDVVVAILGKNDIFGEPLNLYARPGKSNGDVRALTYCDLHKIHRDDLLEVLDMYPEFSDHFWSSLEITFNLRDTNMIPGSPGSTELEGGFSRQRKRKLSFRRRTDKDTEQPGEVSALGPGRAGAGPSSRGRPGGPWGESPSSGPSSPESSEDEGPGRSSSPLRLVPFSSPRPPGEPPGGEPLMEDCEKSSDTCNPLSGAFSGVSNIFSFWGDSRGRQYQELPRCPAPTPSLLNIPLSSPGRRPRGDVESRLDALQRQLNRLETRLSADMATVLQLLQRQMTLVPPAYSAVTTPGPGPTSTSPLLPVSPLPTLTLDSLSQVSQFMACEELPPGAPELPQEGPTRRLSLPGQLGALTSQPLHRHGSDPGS

Cytochrome P450 2C9 = Cytochrome P450 2C9 (Homo sapiens, UniProt P11712); assay: Inhibition of CYP2C9 (unknown origin); assay type: ADME
Sequence of Cytochrome P450 2C9 (P11712 whole entry): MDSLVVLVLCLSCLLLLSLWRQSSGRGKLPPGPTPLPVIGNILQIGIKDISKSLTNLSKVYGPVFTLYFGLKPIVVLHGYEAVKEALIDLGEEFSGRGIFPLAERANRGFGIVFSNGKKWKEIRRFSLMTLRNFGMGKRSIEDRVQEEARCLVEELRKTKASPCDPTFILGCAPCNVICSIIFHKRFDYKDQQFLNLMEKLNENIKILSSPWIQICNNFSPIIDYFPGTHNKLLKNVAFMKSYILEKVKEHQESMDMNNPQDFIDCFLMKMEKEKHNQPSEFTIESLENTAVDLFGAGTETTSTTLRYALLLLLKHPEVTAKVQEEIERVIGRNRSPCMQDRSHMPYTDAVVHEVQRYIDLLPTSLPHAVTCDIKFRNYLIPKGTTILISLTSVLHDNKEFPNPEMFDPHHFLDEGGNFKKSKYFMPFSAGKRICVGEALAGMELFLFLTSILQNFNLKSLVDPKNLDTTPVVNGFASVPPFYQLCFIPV

[17] = Cmax in monkey at 10 mg/kg, po; assay type: ADME, organism-based, Macaca mulatta; set-up: dose 10 mg/kg, route oral; conditions: rhesus monkey, in vivo; procedure, shortened: as §1
Cytochrome P450 2C19 = Cytochrome P450 2C19 (Homo sapiens, UniProt P33261); assay: Inhibition of CYP2C19 (unknown origin); assay type: ADME
Sequence of Cytochrome P450 2C19 (P33261 whole entry): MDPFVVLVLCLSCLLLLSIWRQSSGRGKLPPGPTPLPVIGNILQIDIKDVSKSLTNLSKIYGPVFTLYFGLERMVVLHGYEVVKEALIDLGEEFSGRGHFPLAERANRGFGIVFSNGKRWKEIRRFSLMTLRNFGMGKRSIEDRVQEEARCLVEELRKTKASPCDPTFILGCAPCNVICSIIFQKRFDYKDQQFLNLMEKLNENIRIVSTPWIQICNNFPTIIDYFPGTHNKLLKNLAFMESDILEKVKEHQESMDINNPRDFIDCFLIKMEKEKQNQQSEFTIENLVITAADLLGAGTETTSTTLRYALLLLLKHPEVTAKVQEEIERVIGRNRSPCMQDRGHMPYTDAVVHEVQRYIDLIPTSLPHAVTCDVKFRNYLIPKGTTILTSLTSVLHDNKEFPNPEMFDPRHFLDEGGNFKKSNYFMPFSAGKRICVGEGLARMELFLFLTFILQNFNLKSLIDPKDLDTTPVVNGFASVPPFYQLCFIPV

Ovis aries [18] = assay: Inhibition of Ascaris-induced airway bronchoconstriction in sheep assessed as inhibition of late phase allergic airway bronchoconstriction at 3 mg/kg, iv bid; assay type: functional, organism-based; set-up: dose 3 mg/kg
Cytochrome P450 2D6 = Cytochrome P450 2D6 (Homo sapiens, UniProt P10635); assay: Inhibition of CYP2D6 (unknown origin); assay type: ADME
Sequence of Cytochrome P450 2D6 (P10635 whole entry): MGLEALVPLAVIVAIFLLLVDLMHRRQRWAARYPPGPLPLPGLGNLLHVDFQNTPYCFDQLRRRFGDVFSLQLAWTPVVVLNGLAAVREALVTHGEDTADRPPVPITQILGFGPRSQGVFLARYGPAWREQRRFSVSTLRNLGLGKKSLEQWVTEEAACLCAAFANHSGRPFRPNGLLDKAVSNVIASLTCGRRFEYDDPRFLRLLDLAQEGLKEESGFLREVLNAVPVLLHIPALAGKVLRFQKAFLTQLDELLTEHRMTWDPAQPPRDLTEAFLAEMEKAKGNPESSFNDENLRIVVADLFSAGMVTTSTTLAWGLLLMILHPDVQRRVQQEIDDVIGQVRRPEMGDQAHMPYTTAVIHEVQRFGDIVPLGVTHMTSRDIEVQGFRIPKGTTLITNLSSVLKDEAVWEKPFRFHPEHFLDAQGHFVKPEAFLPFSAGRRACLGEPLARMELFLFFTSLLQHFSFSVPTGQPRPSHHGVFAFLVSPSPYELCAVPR

[19] = Oral bioavailability in dog at 10 mg/kg; assay type: ADME, organism-based, Canis lupus familiaris; conditions: in vivo
[20] = target: T3, Prostaglandin D2 receptor 2 (Homo sapiens, UniProt Q9Y5Y4); assay: Binding affinity to human CRTH2 receptor
T3 sequence (Q9Y5Y4 whole entry): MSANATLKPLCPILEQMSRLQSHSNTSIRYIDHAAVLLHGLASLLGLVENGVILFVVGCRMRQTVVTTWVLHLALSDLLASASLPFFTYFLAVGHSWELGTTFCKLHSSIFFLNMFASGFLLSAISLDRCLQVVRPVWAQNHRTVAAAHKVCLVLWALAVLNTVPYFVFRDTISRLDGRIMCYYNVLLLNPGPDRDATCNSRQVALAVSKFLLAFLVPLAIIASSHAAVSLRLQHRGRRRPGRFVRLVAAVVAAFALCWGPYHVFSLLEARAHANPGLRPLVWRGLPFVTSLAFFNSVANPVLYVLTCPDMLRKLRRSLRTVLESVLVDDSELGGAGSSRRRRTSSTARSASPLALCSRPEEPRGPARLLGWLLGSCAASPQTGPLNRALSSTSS
Procedure, shortened: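 Competitive binding assay at human CRTH2, measuring displacement of tritium-labeled PGD2 by test compound; IC50 derived.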

[21] = Permeability in human Caco2 cells at pH 6.5; conditions: Caco-2, pH 6.5
Ovis aries [22] = assay: Inhibition of Ascaris-induced airway bronchoconstriction in sheep assessed as inhibition of bronchoalveolar lavage fluid inflammation at 1 mg/kg, iv qd for 7 days; assay type: functional, organism-based; set-up: dose 1 mg/kg; conditions: Lung
Procedure, shortened: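 Sheep given 1 mg/kg iv once daily for 7 days before Ascaris suum allergen challenge. Early and late responses read as airway resistance above baseline, compared with each animal's historical untreated values. After the AHR measurement, three bronchi per sheep were lavaged for cell counts.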

Q: Which half-life [1] does the source give for `Cc1c(-c2cn(C(C)C)c(=O)c3ccccc23)c2cc(F)ccc2n1CC(=O)O` here?
A: 2.7 h

Q: And the bioavailability [2]?
A: 69%

Q: What about the inhibition (Mus musculus [3]) of the same molecule?
A: Active

Q: What about the half-life [4] of the same molecule?
A: 4.1 h

Q: What about the bioavailability [5] of the same molecule?
A: 20%

Q: And the IC50 (Cytochrome P450 2B6)?
A: > 100 µM

Q: What about the clearance [6] of the same molecule?
A: 5.6 mL/min/kg

Q: What about the Vd [7] of the same molecule?
A: 0.95 L/kg

Q: And the clearance [8]?
A: 18 mL/min/kg

Q: And the inhibition in vivo at 3 mg/kg (Ovis aries [9])?
A: 98%

Q: And the Cmax [10]?
A: 253 ng/mL

Q: What about the half-life [11] of the same molecule?
A: 3.4 h

Q: What about the inhibition (Mus musculus [12]) of the same molecule?
A: Active

Q: What about the IC50 [13] of the same molecule?
A: 16 µM

Q: And the inhibition (Mus musculus [14])?
A: Active

Q: What about the Vd [15] of the same molecule?
A: 1.2 L/kg

Q: And the “inhibition (INH)” value [16]?
A: Not Active

Q: What about the IC50 (Cytochrome P450 2C9) of the same molecule?
A: 55 µM

Q: What about the Cmax [17] of the same molecule?
A: 2970 ng/mL

Q: And the IC50 (Cytochrome P450 2C19)?
A: > 100 µM

Q: And the inhibition (Ovis aries [18])?
A: Active

Q: What about the IC50 (Cytochrome P450 2D6) of the same molecule?
A: > 100 µM

Q: And the bioavailability [19]?
A: 32%

Q: And the IC50 [20]?
A: 0.0014 µM

Q: And the Papp [21]?
A: 2.7 ×10⁻⁶ cm/s

Q: What about the inhibition (Ovis aries [22]) of the same molecule?
A: Active
